pIC50, pKi: −log10 of the molar value. Activity calls are given as the source filed them. The rule behind the calls is not given here.
Key:
[1] = Inhibition of beta-lactamase IMP-1 (unknown origin) expressed in Escherichia coli BL21(DE3) using imipenem as substrate by measuring substrate hydrolysis by spectrophotometric analysis
Outline: (§1)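 Purified enzyme (overproduced in E. coli BL21(DE3), pET-9a; ion-exchange and gel filtration), 1-70 nM final. Reporter substrate 150 μM imipenem, read at 300 nm, 30 °C, 50 mM HEPES pH 7.5. Single-point screen at 100 or 200 μM; Ki from v0/vi vs [I] (0.5–1,000 μM final) assuming competitive inhibition, or Dixon plot. Triplicate.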

[2] = Inhibition of beta-lactamase NDM-1 (unknown origin) expressed in Escherichia coli LZ2310 assessed as potentiation of ceftazidime antibacterial activity by measuring ceftazidime induced diameter of inhibition zone at 80 uM incubated for 18 hrs by disk diffusion method (reference value: 15 mm)
Outline: (§2)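 Efflux-deficient E. coli LZ2310 (NorE, MdfA, AcrA knocked out) carrying pLB-II with the cloned MBL gene. Mueller-Hinton, CLSI disk diffusion; antibiotic disks (30 µg cefoxitin for VIM-2, 10 µg ampicillin for VIM-4, 30 µg ceftazidime for NDM-1/IMP-1) loaded with inhibitor in DMSO (≤15 µL). Zone diameter after 18 h, 35 ± 1 °C; DMSO and 220 µg EDTA controls. Triplicate.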

[3] = Inhibition of beta-lactamase NDM1 (unknown origin) expressed in Escherichia coli BL21(DE3) using cefotaxime/nitrocefin as substrate by measuring substrate hydrolysis by spectrophotometric analysis
Outline: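 His-tagged enzyme from E. coli BL21(DE3) pET-15b, affinity-purified, 1-70 nM final. Reporter substrate 120 μM cefotaxime (260 nm) or 100 μM nitrocefin (482 nm), 30 °C, 50 mM HEPES pH 7.5. Inhibitor 0.5–1,000 μM final; competitive Ki from v0/vi vs [I] slope or Dixon plot. Triplicate.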

[4] = Inhibition of beta-lactamase VIM2 (unknown origin) expressed in Escherichia coli BL21(DE3) using imipenem as substrate by measuring substrate hydrolysis at 100 uM by spectrophotometric analysis; outline: as §1
[5] = Inhibition of beta-lactamase VIM4 (unknown origin) expressed in Escherichia coli BL21(DE3) using imipenem as substrate by measuring substrate hydrolysis at 100 uM by spectrophotometric analysis; outline: as §1
[6] = Inhibition of beta-lactamase L1 (unknown origin) expressed in Escherichia coli BL21(DE3) using nitrocefin as substrate by measuring substrate hydrolysis at 100 uM preincubated for 30 mins by spectrophotometric analysis
Outline: (§3)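 Enzyme 0.2–0.8 nM in 25 mM HEPES pH 7.5 with 50 μM ZnCl2 final, pre-incubated 30 min at 21 °C with inhibitor (100 μM screen). Nitrocefin 100 μM final, read at 482 nm, 30 °C. Residual activity vs three uninhibited samples; Ki (1–100 μM inhibitor) from Hanes linearization, competitive model. Triplicate.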

Escherichia coli [7] = assay: Synergistic antibacterial activity against NDM-1 producing Escherichia coli assessed as MIC of imipenem at 32 ug/ml by broth microdilution method; assay type: functional; conditions: dose 32 µg/ml
Escherichia coli [8] = assay: Synergistic antibacterial activity against NDM-1 producing Escherichia coli assessed as MIC of meropenem at 32 ug/ml by broth microdilution method; assay type: functional; conditions: dose 32 µg/ml
Escherichia coli [9] = assay: Synergistic antibacterial activity against NDM-1 producing Escherichia coli assessed as MIC of ceftazidime at 32 ug/ml by broth microdilution method; assay type: functional; conditions: dose 32 µg/ml
Escherichia coli [10] = assay: Synergistic antibacterial activity against NDM-1 producing Escherichia coli assessed ass MIC of ceftazidime/avibactam at 32 ug/ml by broth microdilution method; assay type: functional; conditions: dose 32 µg/ml
Outline: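 MIC of ceftazidime-avibactam (avibactam fixed at 4 µg/mL) by CLSI broth microdilution in Mueller-Hinton broth. Used the NDM-1-producing multidrug-resistant E. coli clinical isolate SI-001M at 5 × 10⁴ CFU/well, with and without inhibitor at a fixed 32 µg/ml. No colistin added. Triplicate determinations.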

Escherichia coli [11] = assay: Antibacterial activity against NDM-1 producing Escherichia coli in presence of colistin by broth microdilution method.; assay type: functional
[12] = Inhibition of beta-lactamase L1 (unknown origin) expressed in Escherichia coli BL21(DE3) using nitrocefin as substrate by measuring substrate hydrolysis at 200 uM preincubated for 30 mins by spectrophotometric analysis
[13] = Inhibition of beta-lactamase VIM4 (unknown origin) expressed in Escherichia coli BL21(DE3) using imipenem as substrate by measuring substrate hydrolysis at 200 uM by spectrophotometric analysis; outline: as §1
[14] = Inhibition of beta-lactamase VIM2 (unknown origin) expressed in Escherichia coli BL21(DE3) using imipenem as substrate by measuring substrate hydrolysis at 200 uM by spectrophotometric analysis; outline: as §1
[15] = molecular target: Hydroxyacylglutathione hydrolase (Homo sapiens); assay: Inhibition of human Glyoxalase II expressed in Escherichia coli BL21 (DE3)
[16] = Inhibition of beta-lactamase IMP-1 (unknown origin) expressed in Escherichia coli BL21(DE3) using imipenem as substrate by measuring substrate hydrolysis at 200 uM by spectrophotometric analysis; outline: as §1
[17] = Inhibition of beta-lactamase IMP-1 (unknown origin) expressed in Escherichia coli BL21(DE3) using imipenem as substrate by measuring substrate hydrolysis at 100 uM by spectrophotometric analysis; outline: as §1
[18] = Inhibition of beta-lactamase NDM1 (unknown origin) expressed in Escherichia coli BL21(DE3) using cefotaxime/nitrocefin as substrate by measuring substrate hydrolysis at 200 uM by spectrophotometric analysis
[19] = Inhibition of beta-lactamase NDM1 (unknown origin) expressed in Escherichia coli BL21(DE3) using cefotaxime/nitrocefin as substrate by measuring substrate hydrolysis at 100 uM by spectrophotometric analysis
[20] = Inhibition of beta-lactamase IMP-1 (unknown origin) expressed in Escherichia coli LZ2310 assessed as potentiation of ceftazidime antibacterial activity by measuring ceftazidime induced diameter of inhibition zone at 80 uM incubated for 18 hrs by disk diffusion method (reference value: 9 mm); outline: as §2
[21] = Inhibition of beta-lactamase VIM-2 (unknown origin) expressed in Escherichia coli LZ2310 assessed as potentiation of cefoxitin antibacterial activity by measuring cefoxitin induced diameter of inhibition zone at 80 uM incubated for 18 hrs by disk diffusion method (reference value: 14 mm); outline: as §2
[22] = Inhibition of beta-lactamase VIM2 (unknown origin) expressed in Escherichia coli BL21(DE3) using imipenem as substrate by measuring substrate hydrolysis by spectrophotometric analysis; outline: as §1
[23] = Inhibition of beta-lactamase VIM4 (unknown origin) expressed in Escherichia coli BL21(DE3) using imipenem as substrate by measuring substrate hydrolysis by spectrophotometric analysis; outline: as §1
[24] = Inhibition of beta-lactamase L1 (unknown origin) expressed in Escherichia coli BL21(DE3) using nitrocefin as substrate by measuring substrate hydrolysis preincubated for 30 mins by spectrophotometric analysis; outline: as §3
[25] = Inhibition of beta-lactamase VIM-2 (unknown origin) expressed in Escherichia coli LZ2310 assessed as potentiation of cefoxitin antibacterial activity by measuring cefoxitin induced diameter of inhibition zone at 320 uM incubated for 18 hrs by disk diffusion method (reference value: 14 mm); outline: as §2
[26] = Inhibition of beta-lactamase VIM-2 (unknown origin) expressed in Escherichia coli XL-1 assessed as potentiation of cefoxitin antibacterial activity by measuring cefoxitin induced diameter of inhibition zone at 320 uM incubated for 18 hrs by disk diffusion method (reference value: 8 mm)
Outline: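 Wild-type efflux E. coli XL-1 Blue transformed with pLB-II-VIM-2. Mueller-Hinton disk diffusion per CLSI, 30 µg cefoxitin disks loaded with inhibitor dissolved in DMSO (≤15 µL). Growth-inhibition zone measured after 18 h at 35 ± 1 °C; DMSO negative and 220 µg EDTA positive controls. Triplicate.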

[27] = Inhibition of beta-lactamase IMP-1 (unknown origin) expressed in Escherichia coli LZ2310 assessed as potentiation of ceftazidime antibacterial activity by measuring ceftazidime induced diameter of inhibition zone at 320 uM incubated for 18 hrs by disk diffusion method (reference value: 9 mm); outline: as §2

SMILES	pKi [1]	inhibition zone (IZ) [2] [mm]	pKi [3]	inhibition [4]	inhibition [5]	inhibition [6]	MIC (Escherichia coli [7]) [µg/mL]	MIC (Escherichia coli [8]) [µg/mL]	MIC (Escherichia coli [9]) [µg/mL]	MIC (Escherichia coli [10]) [µg/mL]	MIC (Escherichia coli [11]) [µg/mL]	inhibition [12]	inhibition [13]	inhibition [14]	inhibition [16]	inhibition [17]	inhibition [18]	inhibition [19]	pKi [22]	pKi [23]	other results
S=c1[nH]nc(-c2cccc(-c3ccccc3)c2)n1/N=C/c1ccc(OCc2ccccc2)cc1	5.05	15	5.74	inactive	inactive	inactive	8	64	> 256	> 256	> 256	inactive	inactive	inactive	–	–	–	–	–	–	pIC50 [15]: 4.63
S=c1[nH]nc(Cc2ccc3ccccc3c2)n1/N=C/c1ccc(OCc2ccccc2)cc1	–	–	–	inactive	inactive	inactive	–	–	–	–	–	inactive	inactive	inactive	inactive	inactive	inactive	inactive	–	–	inhibition zone (IZ) [20]: 9 mm
O=C(O)c1ccccc1/C=N/n1c(-c2ccc(-c3ccccc3)cc2)n[nH]c1=S	4.49	15	5.89	–	–	–	8	32	> 256	> 256	> 256	–	–	–	–	–	–	–	5.60	5.40	inhibition zone (IZ) [21]: 15 mm; pKi [24]: 6.05
O=C(O)c1ccccc1/C=N/n1c(-c2ccccc2O)n[nH]c1=S	–	–	–	–	–	40%	–	–	–	–	–	–	–	–	inactive	inactive	inactive	inactive	5.66	5.52	inhibition zone (IZ) [25]: 17 mm; inhibition zone (IZ) [26]: 10 mm; inhibition zone (IZ) [27]: 12 mm
